Legend:
Jurkat = assay: Inhibition of NFAT-mediated luciferase gene transcription in human jurkat J77 cell line after 6 hrs; type: functional, cell-based
Outline: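 Jurkat J77 cells electroporated (300 V, 800 μF) with NFAT-luciferase plasmid (four NFAT sites), grown 24 h in FBS-RPMI. Pretreated 1 h with compound (0.1-1000 μM, DMSO stocks), then stimulated with PMA plus anti-CD3 (2 μg/well) for 6 h. Lysate luciferase read; sigmoidal fit of RLU vs log concentration, IC50 = 50% drop versus DMSO control; mean ± S.E., n = 4.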

[1] = tested on: Panel NCI-62 (62 carcinoma cell lines); assay: Antiproliferative activity against human NCI62 cell line after 48 hrs; type: functional
Outline: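 NCI 60-panel screen (62 cell lines): cells grown 24 h in supplemented RPMI 1640, then exposed to drug 48 h at 5 concentrations, 10^-8 to 10^-4 M. Stopped with cold trichloroacetic acid, fixed, sulforhodamine B stained, bound dye solubilized and absorbance read. Growth inhibition from time-zero, control and treated absorbances; GI50 as mean ± S.D. across 62 lines.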

## CC(NC(=O)Cc1ccc(NP(=O)(OCc2ccc([N+](=O)[O-])o2)N(C)CCCCCl)cc1)c1ccc(OCC2CCCCC2)c(C(N)=O)c1 (stereo not given)
Jurkat
  IC50: 20 µM

## CC(NC(=O)c1ccc(NP(=O)(OCc2ccc([N+](=O)[O-])o2)N(C)CCCCCl)cc1)c1ccc(OCC2CCCCC2)c(C(N)=O)c1 (stereo not given)
Jurkat
  IC50: 16 µM
[1]
  GI50: 18 µM

## CC(NC(=O)c1ccc(OP(=O)(OCc2ccc([N+](=O)[O-])o2)N(C)CCCCCl)cc1)c1ccc(OCC2CCCCC2)c(C(N)=O)c1 (stereo not given)
Jurkat
  IC50: 31 µM
[1]
  GI50: 12 µM

## CC(=O)N[C@@H](Cc1ccc(OP(=O)(OCc2ccc([N+](=O)[O-])o2)N(C)CCCCCl)cc1)C(=O)NC(C)c1ccc(OCC2CCCCC2)c(C(N)=O)c1 (stereo not given in full)
Jurkat
  IC50: 21 µM
[1]
  GI50: 6 µM

## CC(=O)N[C@@H](Cc1ccc(NP(=O)(OCc2ccc([N+](=O)[O-])o2)N(C)CCCCCl)cc1)C(=O)NC(C)c1ccc(OCC2CCCCC2)c(C(N)=O)c1 (stereo not given in full)
Jurkat
  IC50: 28 µM

## CC(NC(=O)Cc1ccc(OP(=O)(OCc2ccc([N+](=O)[O-])o2)N(C)CCCCCl)cc1)c1ccc(OCC2CCCCC2)c(C(N)=O)c1 (stereo not given)
Jurkat
  IC50: 9 µM
[1]
  GI50: 3 µM

— ChEMBL document CHEMBL1148508, “Design and synthesis of phosphotyrosine peptidomimetic prodrugs” (J Med Chem, 2006)
